ChEMBL document CHEMBL3351238, “Part I. Synthesis, biological evaluation and docking studies of new 2-furylbenzimidazoles as antiangiogenic agents” (Eur J Med Chem, 2014)
Values after ≈ are worked out from the molar mass of the structure shown.

Assays:
MCF7 [1] = experiment: Cytotoxicity against human MCF7 cells after 48 hrs by sulforhodamine B assay; assay type: functional, cell-based; conditions: MCF7, 48 h
Summary of the method: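 MCF-7 cells seeded at 10^4 per well and allowed 24 h to attach, then exposed to 0.0, 5.0, 12.5, 25.0 and 50 μg/ml, six wells per dose, for 48 h at 37 °C in 5% CO2. Cells were fixed and stained with sulforhodamine B. Bound dye was recovered in Tris EDTA and read on an ELISA reader. IC50 taken from the survival-fraction versus concentration curve.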

MCF7 [2] = experiment: Inhibition of VEGF production in human MCF7 cells at cytotoxic IC50 level after 24 hrs by ELISA; assay type: functional
Summary of the method: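 MCF-7 from ATCC, grown in DMEM with 10% heat-inactivated FCS, penicillin and streptomycin at 37 °C in 5% CO2, 0.50 × 10^6 cells per 25 cm2 flask. Compound in DMSO (tamoxifen as reference) added for 24 h. Cells homogenized in saline. Human VEGF measured by double-antibody sandwich ELISA (biotin antibody, streptavidin-HRP, A450) against a standard curve, duplicate determinations. Inhibition relative to untreated cells.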

[3] = target: T1, Prostaglandin G/H synthase 1 (Ovis aries, UniProt P05979); experiment: Inhibition of ovine COX1 assessed as reduction in PGH2-dervied PGF2alpha production using arachidonic acid substrate by enzyme immunoassay
T1 sequence (P05979 whole entry): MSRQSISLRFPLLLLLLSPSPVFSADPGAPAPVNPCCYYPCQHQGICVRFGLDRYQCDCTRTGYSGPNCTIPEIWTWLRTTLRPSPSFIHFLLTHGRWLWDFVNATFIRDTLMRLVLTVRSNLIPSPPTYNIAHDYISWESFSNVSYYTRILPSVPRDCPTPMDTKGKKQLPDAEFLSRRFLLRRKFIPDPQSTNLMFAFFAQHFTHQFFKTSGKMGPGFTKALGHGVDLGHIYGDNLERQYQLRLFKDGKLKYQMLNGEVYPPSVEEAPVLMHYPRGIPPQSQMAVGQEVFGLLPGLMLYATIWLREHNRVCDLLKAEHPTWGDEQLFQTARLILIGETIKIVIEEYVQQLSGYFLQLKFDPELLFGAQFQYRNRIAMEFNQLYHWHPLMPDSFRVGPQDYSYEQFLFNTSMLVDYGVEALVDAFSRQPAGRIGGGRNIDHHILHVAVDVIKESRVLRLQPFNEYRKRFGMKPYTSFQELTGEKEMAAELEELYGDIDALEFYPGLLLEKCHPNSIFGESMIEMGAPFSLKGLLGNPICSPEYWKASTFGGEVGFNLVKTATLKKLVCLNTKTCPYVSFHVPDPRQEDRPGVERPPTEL
Summary of the method: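 Arachidonic acid added and reaction stopped with HCl after 2 min. PGH2 reduced with SnCl2 and PGF2α quantified by competitive EIA at 410 nm. IC50 from concentration–inhibition curve, duplicates.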

IC50 [3] [µM]	SMILES	IC50 (MCF7 [1]) [mg/L]	inhibition (INH) (MCF7 [2]) [%]
	CCOC(=O)C/C(C)=N/NC(=O)Cn1c(-c2ccc(C)o2)nc2ccccc21	19.6 (≈ 51.3 µM)	24
	CCOC(=O)Cn1c(-c2ccco2)nc2ccccc21	15.2 (≈ 56.2 µM)	62
> 50	Nn1c(Cn2c(-c3ccco3)nc3ccccc32)n[nH]c1=S	20.5 (≈ 65.6 µM)	91
	CC/C(=C(\c1ccccc1)c1ccc(OCCN(C)C)cc1)c1ccccc1 [TAMOXIFEN]	8 (≈ 21.5 µM)	98
	CCOC(=O)Cn1c(-c2ccc(C)o2)nc2ccccc21	17.8 (≈ 62.6 µM)	28
> 50	Cc1ccc(-c2nc3ccccc3n2CC(=O)NN)o1	22.4 (≈ 82.9 µM)	86
	Cc1ccc(-c2nc3ccccc3[nH]2)o1	14 (≈ 70.6 µM)	95
	CSc1nnc(-n2c(-c3ccco3)nc3ccccc32)o1	19.3 (≈ 64.7 µM)	16
	c1coc(-c2nc3ccccc3[nH]2)c1 [FUBERIDAZOLE]	21.5 (≈ 117 µM)	15
	Cc1ccc(-c2nc3ccccc3n2S(=O)(=O)c2ccccc2)o1	8.63 (≈ 25.5 µM)	98
	NNC(=O)Cn1c(-c2ccc(CNCc3ccccc3)o2)nc2ccccc21	19.3 (≈ 51.4 µM)	19
	S=c1[nH]nc(Cn2c(-c3ccco3)nc3ccccc32)o1	16.9 (≈ 56.6 µM)	41
	Cc1ccc(-c2nc3ccccc3n2Cc2n[nH]c(=S)o2)o1	16.6 (≈ 53.1 µM)	39
	NNC(=O)Cn1c(-c2ccco2)nc2ccccc21	20.2 (≈ 78.8 µM)	24
> 50	NNC(=O)Cn1c(-c2ccc(CNc3ccncc3)o2)nc2ccccc21	22 (≈ 60.7 µM)	90
	c1ccc(Cn2c(-c3ccco3)nc3ccccc32)cc1	6.98 (≈ 25.4 µM)	98
	O=S(=O)(c1ccccc1)n1c(-c2ccco2)nc2ccccc21	21.2 (≈ 65.4 µM)	14
	CCOC(=O)C/C(C)=N/NC(=O)Cn1c(-c2ccco2)nc2ccccc21	17 (≈ 46.1 µM)	38
